Data taken from publication PMC10431048 (CPT: Pharmacometrics & Systems Pharmacology, 2023).
Values joined by “and” are separate entries in the source; they are usually repeats but may differ in a detail not shown here. Identical values can stand only once. “Also recorded” adds a separate entry of the source. Like-named read-outs stand apart in the source and are kept apart here.

Tests used:
[1] = assay type: in vivo, human; settings: for change in steady-state AUC vs base: 800 mg once daily
Summary of the method: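 Simulated steady-state exposure (AUC, Cmax, Cmin) at 800 mg/day from the final model for a typical white male FSGS subject: 800-mg tablet, median ALKP and CrCL, no moderate or strong CYP3A4 inhibitor. Continuous covariates were set one at a time to 5th and 95th percentiles, and categorical covariates to alternative categories. Multivariate effects came from post hoc individual estimates stratified by covariate category.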

[2] = sparsentan 400 titrating to 800 mg/day vs irbesartan, week 36; cited from earlier work
[3] = cited from earlier work
[4] = mild and moderate hepatic impairment; ref study 021IHFX16009, data on file; cited from earlier work
Population PK model = assay type: in vivo, human
Summary of the method: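 Plasma from nine trials (healthy, hepatic-impaired, FSGS; K2EDTA; acetonitrile precipitation; deuterated internal standard) was assayed by LC-MS/MS, 2.00–4000 ng/mL, LLOQ 2 ng/mL; samples below LLOQ were excluded. NONMEM FOCE-I fit: two compartments, lag plus first-order absorption, proportional-plus-additive error, nonlinear Frel above 200 mg, instant CL/F induction after first dose. Covariates: forward p<0.01, backward p<0.001. Bootstrap gave standard errors.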

CYP3A = settings: ref data on file, cited from earlier work
[5] = mass balance study; ref study 021HVOL16005, data on file; cited from earlier work
[6] = ALKP at the 5th and 95th percentile
[7] = CrCL at the 5th and 95th percentile
[8] = covariates other than moderate/strong CYP3A4 inhibitors, steady-state 800 mg
[9] = log-domain coefficient, vs capsule
[10] = log-domain coefficient, vs white

## CCCCC1=NC2(CCCC2)C(=O)N1Cc1ccc(-c2ccccc2S(=O)(=O)Nc2noc(C)c2C)c(COCC)c1 [sparsentan]
[1]; [6]
  effect of ALKP on AUC: < 15%
  effect of ALKP on Cmax: < 10%
[1]; [7]
  impact of CrCL on AUC: < 20%
  impact of CrCL on Cmax: < 10%
[1]; FSGS, 800-mg tablet
  steady-state exposures across race: comparable
[1]; FSGS, 800-mg tablet, age 8-17, 18-64, >=65 years
  steady-state exposure by age bracket: increase
[1]; capsule and crushed tablet compared to tablet
  effect of formulation on steady-state AUC: unaffected; also recorded: no overall change
[1]; capsule and crushed tablet formulations compared to tablet, 800 mg
  increase in steady-state Cmax by formulation: less than 10%
[1]; [8]
  effect of other covariates on AUC: less than 20%
  effect of other covariates on Cmax: less than 20%
[1]; female, White, Black, Asian
  impact of sex and race on steady-state AUC: < 15%
  impact of sex and race on steady-state Cmax: < 15%
[1]; moderate CYP3A4 inhibitor comedication
  change in steady-state Cmax vs base: 16.0%
[1]; moderate CYP3A4 inhibitor comedication, FSGS
  change in steady-state AUC vs base: 31.4% and 31%
[1]; strong CYP3A4 inhibitor comedication, FSGS
  change in steady-state AUC vs base: 191.3% and 191%
[2]
  FPRE response, interim results: significantly greater
[3]; sparsentan 200, 400, or 800 mg/day vs irbesartan 300 mg/day, 8 weeks
  reduction in urinary protein to creatinine ratio (UP/C): higher reduction
[3]; sparsentan vs irbesartan
  rates of patients reaching the FSGS partial remission end point (FPRE): higher rates
[4]
  effect of hepatic impairment on sparsentan exposure: not having a large effect
Population PK model; 800 mg dose
  Vc/F (derived): 69.5 L
  Vp/F (derived): 17.0 L
Population PK model; 800 mg dose, single dose, reference subject
  CL/F (derived): 5.47 L/h
Population PK model; 400-mg dose, reference subject
  Q/F: 2.03 L/h
  Vp/F: 12.1 L
Population PK model; 400-mg dose, reference subject white female, 400-mg capsule
  Vc/F: 49.3 L
Population PK model; acid reducer (including proton pump inhibitors), P-gp inhibitor, or mild CYP3A4 inhibitor
  effect of co-medications on PK: No significant effect
Population PK model; additional CL at steady-state (CYP3A auto-induction), 400-mg reference subject
  Induction change in CL: 1.23 L/h
Population PK model; capsule (reference)
  Ka: 0.740 h⁻¹
Population PK model; human, plasma, oral, 800 mg
  half-life: 9.6 h
Population PK model; interindividual random effect
  Variance Ka: 0.474
  Variance Vc: 0.234
Population PK model; [9]
  Effect on Ka: Crushed tablet: 0.080
  Effect on Ka: Tablet: −0.306
Population PK model; [10]
  Effect on Vc: Asian: 0.265
  Effect on Vc: Black or African American: 0.309
Population PK model; steady-state vs first dose
  increase of clearance due to CYP3A auto-induction at steady-state: 32%
CYP3A; in vitro
  interaction with CYP3A in vitro: competitive inhibitor and inducer
CYP3A
  metabolism: primarily metabolized by CYP3A
[5]
  urinary excretion: 2.18 % of the radioactive dose
